Bridge positions count the residues as written; N and C are the ends. Square brackets hold non-standard residues; d marks the D form. Peptide text beside a SMILES is read from it. * marks the point of attachment. NMeTrp(1-(4-Br-benzyl)) = CN[C@@H](Cc1cn(Cc2ccc(Br)cc2)c2ccccc12)C(=O)O; Butanoyl(2R-oxy,4-CN) = N#CCC[C@@H](O)C(=O)O; Abu(4,4,4-F3) = N[C@@H](CC(F)(F)F)C(=O)O; dNMeaIle = CC[C@H](C)[C@@H](NC)C(=O)O; NMe2Val = CC(C)[C@@H](C(=O)*)N(C)C; NMeI = CC[C@H](C)[C@H](NC)C(=O)O; NMeT = CN[C@H](C(=O)O)[C@@H](C)O; NMeL = CN[C@@H](CC(C)C)C(=O)O; Hiv = CC(C)[C@H](O)C(=O)O; NMeS = CN[C@@H](CO)C(=O)O; NMeA = CN[C@@H](C)C(=O)O; dNMeA = CN[C@H](C)C(=O)O
Experiments:
SPs of Sec61 substrates = settings: read-out: IC50, SPs of other (insensitive) Sec61 substrates; cited from earlier work
BiP = test: Immunoblot of BiP expression; assay type: cell-based, human; settings: for BiP expression: HUVECs and U87-MG cells, 1 μM, 24 h
VEGF-A = VEGF-A in cell culture medium by ELISA; assay type: cell-based, human; settings: 1 µM, sustained 24 h after removal
U87-MG GBM cells = test: Cell viability; assay type: cell-based, human; settings: 72 h
Summary of the method: (§1)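 Cells are grown at 37 °C in 5% CO2. U87-MG and U251 are in MEM with 10% FBS, SF-268 in DMEM with 10% FBS, and SF-295 in RPMI 1640 with 10% FBS. HUVECs are pooled donors. Exposure is to the test compound (0.1 nM–1 μM) or 0.1% DMSO for 72 h. Viability is read by ATP luminescence as % of vehicle, n = 3 wells. […] comes from a logistic nonlinear fit over three independent comparisons.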

VCAM1 [1] = test: Immunoblot of TNFα-stimulated VCAM1 in SF-295 cells; assay type: cell-based, human; settings: for Efficacy in suppressing TNFα-stimulated VCAM1 expression: 1 µM, 24 h; for IC50: read-out: IC50, VCAM1 expression, TNFα 10 ng/mL, 24 h
Summary of the method: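 SF-295 cells (RPMI 1640, 10% FBS) are cotreated 24 h with increasing concentrations of test compound plus TNFα 10 ng/mL. Controls are 0.1% DMSO-treated and untreated cells. VCAM1 and ICAM1 are immunoblotted after SDS-PAGE and PVDF transfer. Signals are normalized to a loading control. Concentration–response is fit to a logistic equation by nonlinear regression.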

VCAM1 [2] = test: Immunoblot of VCAM1 transiently expressed in HEK293 cells; assay type: cell-based, human; settings: 1 µM, 24 h
[3] = tested on: patient-derived GSCs (M120, MGG6, M76, GBM8, and 157); assay type: cell-based, human; settings: read-out: EC50 values, five GSC lines (M120, MGG6, M76, GBM8, 157); 72 h
Hsp90 = test: Immunoblot of Hsp90 in U87-MG cells; assay type: cell-based, human; settings: 1 30 nM, 2 1 μM, 24 h
Summary of the method: (§2)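 U87-MG cells in MEM with 10% FBS are exposed 24 h to test compound (30 nM or 1 μM) or 0.1% DMSO. Protein-matched lysates (BCA) are run on SDS-PAGE, transferred to PVDF and detected with HRP secondary. Signals are normalized to α-tubulin and expressed relative to control. Three independent experiments; one-way ANOVA then t-test.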

SF-295 GBM cells = test: Cell viability; assay type: cell-based, human; settings: 72 h
Summary of the method: as §1

Hsp70 = test: Immunoblot of Hsp70 in U87-MG cells; assay type: cell-based, human; settings: 1 30 nM, 2 1 μM, 24 h
Summary of the method: as §2

[4] = tested on: HEK293FRT cells expressing WT or mutant (R66I) Sec61α; test: Viability of WT versus Sec61α R66I mutant HEK293 cells; assay type: cell-based, human; settings: 72 h or 3 + 3 day exposure
Summary of the method: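 HEK293FRT cells carrying Sec61α R66I, with wild-type comparators, are grown in DMEM with 10% FBS, 6 mM L-glutamine and 1 mM pyruvate. They are exposed to increasing test compound concentrations or 0.1% DMSO for 72 h, or 3 + 3 days to avoid nutrient deprivation. ATP viability is read as % of vehicle, n = 3 wells. Logistic nonlinear fit; ≥3 independent experiments.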

[5] = tested on: human cytokines and chemokines in the SF-268 secretome; test: Secretome profiling of human cytokines/chemokines in SF-268 conditioned medium; assay type: cell-based; settings: SF-268, 1 μM, medium collected 24 h after removal, relative to vehicle
Summary of the method: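 SF-268 cells are seeded in 96-well plates; next day they get complete medium with test compound (1 μM) or 0.1% DMSO for 24 h. Medium is then replaced by serum-free medium for a further 24 h. Conditioned medium is concentrated by centrifugation (75 min, 4000g), flash-frozen and run on a 48-plex multiplex laser-bead cytokine/chemokine immunoassay. 43 analytes are quantified (five below detection dropped); data are % of vehicle.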

[6] = tested on: WT and mutant (R66I) Sec61α HCT116 colon cancer cells; test: Viability of WT versus Sec61α R66I mutant HCT116 cells; assay type: cell-based, human; settings: for Effect of Sec61α R66I mutation on cytotoxic response relative to WT HCT116 cells: 72 h and 6 days (3 + 3 day exposure)
calreticulin (CALR) = test: Immunoblot of calreticulin expression in U87-MG cells; assay type: cell-based, human; settings: 1 μM, 24 h
Summary of the method: as §2

cancer cell lines = settings: cited from earlier work
[7] = target: Gaussia luciferase (GLuc); test: Gaussia luciferase; assay type: cell-based, human; settings: 18 h; for Functional inhibition of GLuc secretion: relative to 1–3 or AprA
Summary of the method: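 U87-MG cells stably express GLuc after lentiviral transduction. Cells are seeded at 3000/well, allowed to adhere overnight, then given test compound or 0.1% DMSO for 18 h. Conditioned medium is read for luminescence with 1.2 μM final coelenterazine (3 s wait, 0.5 s integration). Adherent-cell ATP viability is read at the same time. Data are % of vehicle; IC50 comes from a logistic nonlinear fit; n ≥3 independent experiments.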

[8] = tested on: UPR markers (BiP, CHOP, sXBP1, GADD34, IRE1) mRNA; test: qPCR of ER stress; assay type: cell-based, human; settings: 300 nM, 24 h
Summary of the method: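 GSC neurospheres (MGG6, 83, M76, GBM8) are treated 24 h with test compound 80 nM, thapsigargin 300 nM, both together, or 0.1% DMSO. BiP, CHOP, sXBP1, GADD34 and IRE1 mRNA are measured by qPCR normalized to GAPDH and expressed as fold-change versus vehicle.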

SMILES: CC(C)C[C@@H]1NC(=O)[C@H](Cc2cn(Cc3ccc(Br)cc3)c3ccccc23)N(C)C(=O)[C@H](CC(F)(F)F)NC(=O)[C@H](CC(C)C)N(C)C(=O)[C@H](CC(F)(F)F)NC(=O)[C@@H](CCC#N)OC(=O)[C@H](C)N(C)C1=O [KZR-8445] (cyclo(L[NMeA][Butanoyl(2R-oxy,4-CN)][Abu(4,4,4-F3)][NMeL][Abu(4,4,4-F3)][NMeTrp(1-(4-Br-benzyl))]))
- IC50 (SPs of Sec61 substrates): > 25000 nM

SMILES: CC[C@H](C)[C@H]1C(=O)N[C@@H](C)C(=O)N(C)[C@@H](CC(C)C)C(=O)N[C@@H](Cc2ccc(OC)cc2)C(=O)N(C)[C@H](C)C(=O)O[C@H](C)[C@H](N(C)C(=O)[C@H](CC(C)C)N(C)C(=O)[C@H](COC)N(C)C(=O)[C@@H](OC(=O)[C@H](C(C)C)N(C)C)C(C)C)C(=O)N(C)[C@@H](COC)C(=O)N1C [compound 2, [L-Hiv^2]-CbA] (NMe2Val-[Hiv][NMeS](Me)[NMeL][NMeT][NMeS](Me)[NMeI]A[NMeL]Y(Me)[dNMeA]; ester 4-C)
- BiP expression, GSC line 83 (BiP; 1 250 nM and 500 nM, 2 3 µM, 72 h): decrease
- BiP expression (BiP): suppressed
- Inhibition of VEGF-A at 24 h (VEGF-A): statistically significant inhibition
- Fold less potent than 1, U87-MG cells (U87-MG GBM cells): approximately 13 fold
- Fold greater sensitivity of VCAM1 to 2 than to 3 (VCAM1 [1]): approximately 7 fold
- Efficacy in suppressing TNFα-stimulated VCAM1 expression (VCAM1 [1]): fully efficacious
- IC50 (VCAM1 [1]): 88 nM
- Level of VCAM1 transiently expressed in HEK293 cells (VCAM1 [2]): statistically significant decreases
- EC50 [3]: < 3000 nM
- Hsp90 expression (Hsp90): upregulation
- Fold less sensitive than 1, SF-295 cells (SF-295 GBM cells): 5 fold
- Hsp70 expression (Hsp70): upregulation
- Response of mutant Sec61(R66I) HEK293 cells relative to WT [4]: patterns of resistance
- Number of the 43 secreted proteins whose expression was decreased by <50% [5]: 24
- Effect of Sec61α R66I mutation on cytotoxic response relative to WT HCT116 cells [6]: decrease in cytotoxic efficacy

SMILES: CC[C@H](C)[C@H]1C(=O)N[C@@H](C)C(=O)N(C)[C@@H](CC(C)C)C(=O)N[C@@H](Cc2ccc(OC)cc2)C(=O)N(C)[C@@H](C)C(=O)O[C@H](C)[C@H](N(C)C(=O)[C@H](CC(C)C)N(C)C(=O)[C@H](COC)N(C)C(=O)[C@@H](OC(=O)[C@H](C(C)C)N(C)C)C(C)C)C(=O)N(C)[C@@H](COC)C(=O)N1C [compound 3, [L-Hiv^2, L-MeAla^11]-CbA] (NMe2Val-[Hiv][NMeS](Me)[NMeL][NMeT][NMeS](Me)[NMeI]A[NMeL]Y(Me)[NMeA]; ester 4-C)
- BiP expression (BiP): no statistically significant change
- CALR expression (calreticulin (CALR)): less sensitive
- Inhibition of VEGF-A at 24 h (VEGF-A): statistically significant inhibition
- Efficacy in suppressing TNFα-stimulated VCAM1 expression (VCAM1 [1]): partially effective
- IC50 (VCAM1 [1]): 620 nM
- Level of VCAM1 transiently expressed in HEK293 cells (VCAM1 [2]): statistically significant decreases
- EC50 [3]: < 6000 nM
- Cytotoxic efficacy range (cancer cell lines): micromolar range
- Response of mutant Sec61(R66I) HEK293 cells relative to WT [4]: patterns of resistance
- Number of the 43 secreted proteins whose expression was decreased by <50% [5]: 18
- Cell viability of HCT116 cells at 72 h ([6]; 72 h, 0.3 nM–3 μM): no change in the cell viability
- Response of R66I mutant HCT116 cells at the extended end point ([6]; 6 days (3 + 3 day exposure)): pattern of resistance
- IC50 ([7]; read-out: IC50, inhibition of GLuc secretion, U87-MG cells expressing GLuc, conditioned medium): < 20 nM

SMILES: CC[C@H](C)[C@@H]1C(=O)N[C@@H](C)C(=O)N(C)[C@@H](CC(C)C)C(=O)N[C@@H](Cc2ccc(OC)cc2)C(=O)N(C)[C@H](C)C(=O)O[C@H](C)[C@H](N(C)C(=O)[C@H](CC(C)C)N(C)C(=O)[C@H](COC)N(C)C(=O)[C@@H](OC(=O)[C@H](C(C)C)N(C)C)C(C)C)C(=O)N(C)[C@@H](COC)C(=O)N1C [compound 4, [L-Hiv^2, D-allo-Ile^7]-CbA] (NMe2Val-[Hiv][NMeS](Me)[NMeL][NMeT][NMeS](Me)[dNMeaIle]A[NMeL]Y(Me)[dNMeA]; ester 4-C)
- Functional inhibition of GLuc secretion [7]: loss of functional efficacy

SMILES: CC[C@H](C)[C@@H]1C(=O)N[C@@H](C)C(=O)N(C)[C@@H](CC(C)C)C(=O)N[C@@H](Cc2ccc(OC)cc2)C(=O)N(C)[C@@H](C)C(=O)O[C@H](C)[C@H](N(C)C(=O)[C@H](CC(C)C)N(C)C(=O)[C@H](COC)N(C)C(=O)[C@@H](OC(=O)[C@H](C(C)C)N(C)C)C(C)C)C(=O)N(C)[C@@H](COC)C(=O)N1C [compound 5, [L-Hiv^2, D-allo-Ile^7, L-MeAla^11]-CbA] (NMe2Val-[Hiv][NMeS](Me)[NMeL][NMeT][NMeS](Me)[dNMeaIle]A[NMeL]Y(Me)[NMeA]; ester 4-C)
- Functional inhibition of GLuc secretion [7]: loss of functional efficacy

SMILES: C[C@@]12OC(=O)[C@]1([C@@H](O)[C@@H]1C=CCCC1)NC(=O)[C@@H]2CCCl [marizomib, reference compound]
- Response of mutant Sec61(R66I) HEK293 cells relative to WT [4]: highly sensitive
- Effect of Sec61α R66I mutation on cytotoxic response relative to WT HCT116 cells [6]: did not change the cytotoxic efficacy

SMILES: C/C=C(/C)C(=O)O[C@H]1C(C)=C2[C@H]([C@@H]1OC(=O)CCCCCCC)[C@@](C)(OC(C)=O)C[C@H](OC(=O)CCC)[C@@]1(O)[C@H]2OC(=O)[C@@]1(C)O [thapsigargin, reference compound]
- BiP, CHOP, sXBP1, GADD34 and IRE1 mRNA expression in GSCs [8]: marked upregulation
